Measured values of several laboratories.
KCNH2: Voltage-gated inwardly rectifying potassium channel KCNH2 (KCNH2, Homo sapiens, UniProt Q12809)

For `CC(C)n1cc(C#N)c2cc(-n3cc(C(=O)O)cn3)ccc21`, the Tmax was 4.01 h (human, plasma; oral, 300 mg, single dose, fasted, healthy volunteers).
With `CC(=O)N1CCC(C(=O)N2CCN3C(=O)c4cc(-c5ccccc5)ccc4NC(=O)C3C2)CC1` (stereo not shown) the inhibition was 2.6% (KCNH2; ion current, inhibitor, patch clamp; HEK293; 0.1 µM).
For `COc1ccc2c(c1)CN(C(=O)CCN1CCC(Cc3ccccc3)CC1)CC[S@@+]2[O-]`, the Tmax was 0 h (male human, plasma; intravenous, 0.01 mg/kg, healthy volunteers).
`O=C(COc1ccc(Cl)cc1)NC12CC(c3nnc([C@H]4C[C@@H](OC(F)(F)F)C4)o3)(C1)C2` gave a Tmax of 24 h (human, plasma; oral, 100 mg, single dose, fasted, healthy volunteers).
`COc1cccc(OC)c1-c1cc(C(=O)NC2(C(=O)O)C3CC4CC(C3)CC2C4)nn1-c1ccc(C(=O)N(C)CCCN(C)CCCN(C)C(=O)CN2CCN(CC(=O)[O-])CCN(CC(=O)[O-])CCN(CC(=O)[O-])CC2)cc1C(C)C.[177Lu+3]` (stereo not shown) gave a tracer uptake of 0.28 %ID/g (HT-29; pancreas; 7 days, tumour-bearing).
`CN1C[C@H](COc2nccc3c(NCc4ccco4)cc(Cl)nc23)OC1=O` has an inhibition of 21.4% (KCNH2; ion current, inhibitor; HEK293; 10 µM).
`COc1nc(-c2cccc(-c3ccccc3)c2C)ccc1CNCCNC(=O)CCCCCCCCCCC(=O)N1CCN(CCNC(=O)c2cc3c(=O)n4cccc(C)c4nc3n(CCc3cccs3)c2=N)CC1` gave an MRT(0-t) of 12.4 h (male Sprague-Dawley rat, plasma; oral, 40 mg/kg).
For `N[C@H]1C(O)O[C@H](CO)[C@@H](O)[C@@H]1O` (stereo partly shown), the viability was 102% (Caco-2; cell growth or viability, CCK-8; 10 mM).
`C[C@H]1Oc2cc(cnc2N)-c2c(nn(C)c2C#N)CN(C)C(=O)c2ccc(F)cc21` gave an MRT(0-inf) of 11.7 h (male Sprague-Dawley rat, plasma; oral, 10 mg/kg, single dose).
The inhibition of `CCOC(=O)C1=C(CN2CCC[C@@H]2C(=O)Nc2ccc(B(O)O)cc2)NC(c2nccs2)=N[C@H]1c1ccc(F)cc1Br` is reported as 31.8% (KCNH2; ion current, inhibitor, patch clamp; HEK293; 3 µM, pH 7.4).
